# Source: article PMC9063861 (RSC Advances, 2019)
# How the values were obtained:
# [1] = biological target: Laccase from Trametes versicolor; assay: Kinetics of the oxidation of flavones catalyzed by laccase; type: biochemical
# How it was run: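 Laccase from Trametes versicolor, 120 U g−1. Oxidation products were quantified by LC-MS/MS using ESI in negative mode with multiple reaction monitoring. The mobile phase was acetonitrile–0.1% formic acid (aq) at 450 μL min−1. Nitrogen served as curtain and collision gas, at 13 and 6 psi respectively.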
# [2] = biological target: T1, Horseradish peroxidase (HRP) (Armoracia rusticana, UniProt P00433); assay: Kinetics of the oxidation of flavones catalyzed by HRP; type: biochemical
# T1 sequence (P00433 31-338 limits assumed): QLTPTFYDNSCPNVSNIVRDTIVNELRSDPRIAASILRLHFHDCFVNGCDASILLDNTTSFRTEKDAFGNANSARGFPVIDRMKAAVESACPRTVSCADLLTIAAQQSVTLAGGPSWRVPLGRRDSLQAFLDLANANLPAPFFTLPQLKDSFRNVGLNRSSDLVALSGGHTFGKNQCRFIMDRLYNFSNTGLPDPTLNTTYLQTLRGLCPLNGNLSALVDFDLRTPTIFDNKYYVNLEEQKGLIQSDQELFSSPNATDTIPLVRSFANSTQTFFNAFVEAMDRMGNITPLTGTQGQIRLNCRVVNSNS
# How it was run: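 Horseradish peroxidase, >250 U mg−1. Oxidation products were quantified by LC-MS/MS using ESI in negative mode with multiple reaction monitoring. The mobile phase was acetonitrile–0.1% formic acid (aq) at 450 μL min−1. Nitrogen served as curtain and collision gas, at 13 and 6 psi respectively.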
Structure (SMILES),kinetic model of oxidation by laccase [1],K m ([1]; formation of the named product) [mM],Ki ([1]; read-out: Ki (inhibitory effect on laccase)) [µM],kinetic model of oxidation by HRP [2],K m ([2]; formation of the named product) [mM],n (Hill kinetic model) ([2]; formation of the named product)
"O=c1c(O)c(-c2ccc(O)cc2)oc2cc(O)cc(O)c12 [compound 5, kaempferol]",substrate inhibition kinetic model,8.288 ± 0.401,1660,,,
"O=c1cc(-c2ccc(O)cc2)oc2cc(O)cc(O)c12 [compound 1, apigenin]",,,,Hill kinetic model,0.1635,2.944
"O=c1c(-c2ccc(O)cc2)coc2cc(O)ccc12 [compound 10, daidzein]",Hill-kinetic model,,,Hill kinetic model,,
"O=C(/C=C/c1ccc(O)cc1)c1ccc(O)cc1O [compound 12, isoliquiritigenin]",Hill-kinetic model,,,substrate inhibition kinetics,,
"O=C1C[C@@H](c2ccc(O)cc2)Oc2cc(O)cc(O)c21 [compound 8, naringenin]",,,,substrate inhibition kinetics,,
